In ChEMBL document CHEMBL1122079, “Tryptophan analogues. 1. Synthesis and antihypertensive activity of positional isomers” (1982):

Columns and labels:
Rattus norvegicus [1] = assay: Antihypertensive activity in renal hypertensive rats 2 hr after oral administration (10 mg/Kg); assay type: functional
Procedure, shortened: (§1)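 Renal hypertensive rats (5 or 10 per group), 10 mg/kg given orally. Systolic pressure measured indirectly by tail occluding cuff with pulse sensor, once before dosing as control and again at 1, 2, 4, 6 and 8 h. Values are changes in mean systolic pressure from control (mmHg). Significance of control vs posttreatment assessed by Wilcoxon's signed rank test (p < 0.05).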

Rattus norvegicus [2] = assay: Antihypertensive activity in renal hypertensive rats 4 hr after oral administration (10 mg/Kg); assay type: functional; procedure, shortened: as §1
Felis catus [3] = assay: Change in blood pressure in normotensive anesthetized cat.; assay type: functional
Procedure, shortened: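 Normotensive cats of either sex (2-4 kg) anesthetized with α-chloralose (80 mg/kg iv). Trachea, femoral artery and jugular vein cannulated. Compound given iv at 10 mg/kg, with 1 mg/kg iv used in one case. Mean blood pressure recorded by pressure transducer before and 30 min after dosing, reported as decrease in mmHg.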

Rattus norvegicus [4] = assay: Antihypertensive activity in renal hypertensive rats 6 hr after oral administration (10 mg/Kg); assay type: functional; procedure, shortened: as §1
Felis catus [5] = assay: Control blood pressure in normotensive anesthetized cat at dose 10 mg/Kg iv
Rattus norvegicus [6] = assay: Antihypertensive activity in renal hypertensive rats 1 hr after oral administration (10 mg/Kg); assay type: functional; procedure, shortened: as §1
Rattus norvegicus [7] = assay: Antihypertensive activity in renal hypertensive rats 8 hr after oral administration (10 mg/Kg); assay type: functional; procedure, shortened: as §1

Row | SMILES | BP (Rattus norvegicus [1]) | BP (Rattus norvegicus [2]) | BP (Felis catus [3]) | BP (Rattus norvegicus [4]) | control BP (Felis catus [5]) | BP (Rattus norvegicus [6]) | BP (Rattus norvegicus [7])
1 | NCC(c1nnn[nH]1)c1c[nH]c2ccccc12 (configuration not stated) | 1 mmHg | 8 mmHg | -5 mmHg | 5 mmHg | 155 mmHg | 8 mmHg | 2 mmHg
2 | CCCCCOC(=O)C(CN)c1c[nH]c2ccc(OC)cc12.Cl (configuration not stated) | -11 mmHg | -3 mmHg | 2 mmHg | -11 mmHg | 148 mmHg | -7 mmHg | -4 mmHg
3 | CCOC(=O)CC(c1nnn[nH]1)c1c[nH]c2cccc(Cl)c12 (configuration not stated) | -12 mmHg | -5 mmHg | -35 mmHg | -2 mmHg | 135 mmHg | -4 mmHg | 4 mmHg
4 | CCOC(=O)C(CNC(C)=O)c1cn(C(=O)OCC)c2cc(Cl)ccc12 (configuration not stated) | -12 mmHg | -12 mmHg | -2 mmHg | -7 mmHg | 165 mmHg | -18 mmHg | -3 mmHg
5 | CCOC(=O)CC(c1nnn[nH]1)c1c[nH]c2cc(OC)c(OC)cc12 (configuration not stated) | -15 mmHg | -20 mmHg | -6 mmHg | -25 mmHg | 164 mmHg | -11 mmHg | -14 mmHg
6 | CCOC(=O)C(CNC(C)=O)c1cn(C(=O)OCC)c2ccccc12 (configuration not stated) | -3 mmHg | -18 mmHg | -49 mmHg | -22 mmHg | 135 mmHg | -3 mmHg | -18 mmHg
7 | COC(=O)CC(CN)c1c[nH]c2ccc(OC)cc12 (configuration not stated) | -15 mmHg | -6 mmHg | -25 mmHg | -13 mmHg | 166 mmHg | -14 mmHg | -12 mmHg
8 | Cl.NCC(C(=O)O)c1c[nH]c2ccc(Br)cc12 (configuration not stated) | -5 mmHg | 0 mmHg | -15 mmHg | 5 mmHg | 115 mmHg | -12 mmHg | 0 mmHg
9 | CCOC(=O)C(CN)c1c[nH]c2ccc(OC)cc12.Cl (configuration not stated) | -4 mmHg | 4 mmHg | 0 mmHg | -2 mmHg | 160 mmHg | -5 mmHg | -3 mmHg
10 | CCOC(=O)CC(CNC(C)=O)c1c[nH]c2ccccc12 (configuration not stated) | -11 mmHg | -7 mmHg | -21 mmHg | -6 mmHg | 169 mmHg | -8 mmHg | -2 mmHg
11 | CCOC(=O)NCC(c1nnn[nH]1)c1c[nH]c2ccccc12 (configuration not stated) | -6 mmHg | -24 mmHg | 5 mmHg | -17 mmHg | 155 mmHg | -10 mmHg | -15 mmHg
12 | COC(=O)C(CN)c1c[nH]c2cccc(Cl)c12.Cl (configuration not stated) | -9 mmHg | -20 mmHg | -10 mmHg | -9 mmHg | 131 mmHg | -7 mmHg | -8 mmHg
13 | NCC(C(=O)O)c1c[nH]c2ccc(F)cc12 (configuration not stated) | -26 mmHg | -27 mmHg | -25 mmHg | -15 mmHg | 180 mmHg | -19 mmHg | 0 mmHg
14 | COC(=O)C(CN)c1c[nH]c2ccc(Cl)cc12.Cl (configuration not stated) | -5 mmHg | 0 mmHg | -61 mmHg | 2 mmHg | 160 mmHg | -8 mmHg | 5 mmHg
15 | NCC(C(=O)O)c1c[nH]c2cc(Cl)ccc12 (configuration not stated) | -5 mmHg | -6 mmHg | -2 mmHg | -14 mmHg | 179 mmHg | -4 mmHg | -9 mmHg
16 | NCC(CC(=O)O)c1c[nH]c2cc(Cl)ccc12 (configuration not stated) | 5 mmHg | -9 mmHg | 5 mmHg | -9 mmHg | 160 mmHg | 2 mmHg | -2 mmHg
17 | COC(=O)C(c1c[nH]c2ccc(OC)cc12)C(C)N (configuration not stated) | -3 mmHg | -3 mmHg |  | 3 mmHg |  | -6 mmHg | 2 mmHg
18 | COc1ccc2[nH]cc(C(CNC(C)=O)C(=O)O)c2c1 (configuration not stated) | -18 mmHg | -24 mmHg | -14 mmHg | -28 mmHg | 154 mmHg | -16 mmHg | -8 mmHg

Row | SMILES | BP (Rattus norvegicus [1]) | BP (Rattus norvegicus [2]) | BP (Felis catus [3]) | BP (Rattus norvegicus [4]) | control BP (Felis catus [5]) | BP (Rattus norvegicus [6]) | BP (Rattus norvegicus [7])
19 | CCOC(=O)C(CN)c1c[nH]c2ccc(Br)cc12.Cl (configuration not stated) | -7 mmHg | -2 mmHg | -18 mmHg | -3 mmHg | 143 mmHg | -3 mmHg | 1 mmHg
20 | COC(=O)C(CN)c1c[nH]c2cc(OC)c(OC)cc12.Cl (configuration not stated) | -2 mmHg | -4 mmHg | -16 mmHg | -7 mmHg | 160 mmHg | -15 mmHg | -2 mmHg
21 | CCOC(=O)C(N)Cc1c[nH]c2ccc(O)cc12 (configuration not stated) | -5 mmHg | 2 mmHg | -24 mmHg | 2 mmHg | 156 mmHg | -14 mmHg | 1 mmHg
22 | N[C@@H](Cc1c[nH]c2ccccc12)C(=O)O [TRYPTOPHAN] | -9 mmHg | -15 mmHg | -22 mmHg | -4 mmHg | 165 mmHg | -12 mmHg | 0 mmHg
23 | CCOC(=O)NCC(c1nnn[nH]1)c1c[nH]c2ccc(OC)cc12 (configuration not stated) | 2 mmHg | 0 mmHg | 5 mmHg | 2 mmHg | 160 mmHg | -2 mmHg | 0 mmHg
24 | COc1ccc2[nH]cc(C(CN)C(=O)O)c2c1 (configuration not stated) | -10 mmHg | 2 mmHg | -5 mmHg | -6 mmHg | 142 mmHg | -1 mmHg | -2 mmHg
25 | COc1ccc2[nH]cc(C(CN)c3nnn[nH]3)c2c1 (configuration not stated) | 5 mmHg | -2 mmHg | -4 mmHg | 3 mmHg | 167 mmHg | -2 mmHg | 13 mmHg
26 | CCOC(=O)C(CNC(C)=O)c1cn(C(=O)OCC)c2ccc(OC)cc12 (configuration not stated) | -12 mmHg | -21 mmHg | 0 mmHg | -20 mmHg | 195 mmHg | -15 mmHg | -14 mmHg
27 | COC(=O)C(CN)c1c[nH]c2ccc(F)cc12.Cl (configuration not stated) | -18 mmHg | -9 mmHg | -30 mmHg | -4 mmHg | 133 mmHg | -28 mmHg | 1 mmHg
28 | CCOC(=O)C(CNC(C)=O)c1cn(C(=O)OCC)c2cccc(Cl)c12 (configuration not stated) | -1 mmHg | 3 mmHg | 11 mmHg | 0 mmHg | 183 mmHg | -8 mmHg | 2 mmHg
29 | COC(=O)C(N)Cc1c[nH]c2ccc(OC)cc12 (configuration not stated) | 4 mmHg | -8 mmHg | -12 mmHg | 4 mmHg | 136 mmHg | -7 mmHg | -1 mmHg
30 | COC(=O)C(CN)c1c[nH]c2ccc(OC)cc12.Cl (configuration not stated) [INDORENATE HYDROCHLORIDE] | -71 mmHg | -38 mmHg | -82 mmHg | -10 mmHg | 162 mmHg | -85 mmHg | 2 mmHg
31 | COC(=O)C(CN(C)C)c1c[nH]c2ccccc12 (configuration not stated) | 0 mmHg | 2 mmHg | -35 mmHg | 11 mmHg | 145 mmHg | -2 mmHg | 1 mmHg
32 | COC(=O)C(CN)c1c[nH]c2ccc(Br)cc12.Cl (configuration not stated) | -10 mmHg | 6 mmHg | -35 mmHg | 8 mmHg | 125 mmHg | -6 mmHg | 7 mmHg
33 | COC(=O)CC(CN)c1c[nH]c2cc(Cl)ccc12 (configuration not stated) | -4 mmHg | -3 mmHg | -10 mmHg | -11 mmHg | 158 mmHg | 2 mmHg | -6 mmHg
34 | COc1ccc2[nH]cc(C(CN)CO)c2c1.O=C(O)C(=O)O (configuration not stated) | -15 mmHg | 4 mmHg |  | -8 mmHg |  | -13 mmHg | 0 mmHg
35 | COC(=O)C(CN(C)C)c1c[nH]c2ccc(OC)cc12.O=C(O)C(=O)O (configuration not stated) | -2 mmHg | 1 mmHg | -35 mmHg | 14 mmHg | 167 mmHg | -9 mmHg | 13 mmHg
36 | CCCOc1ccc2[nH]cc(C(CN)C(=O)OC)c2c1.Cl (configuration not stated) | 6 mmHg | 8 mmHg |  | 9 mmHg | 150 mmHg | -6 mmHg | 5 mmHg
